Data reported in ChEMBL document CHEMBL2150890, “Antioxidant properties of Mannich bases” (Bioorg Med Chem Lett, 2012).
Active and inactive are the calls of the source. The calls are words filed in the database; no cut-off is given here.

How the values were obtained:
[1] = tested on: Radical scavenging activity; assay: Antioxidant activity of the compound assessed as DPPH radical scavenging activity; format: functional
Method in brief: (§1)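 Scavenging of the DPPH radical read by absorbance at 520 nm. % scavenging = (A_blank − A_sample)/A_blank × 100. Scavenging also followed at 0.5, 1, 2, 4, 6, 12 and 24 h. Three independent experiments, mean ± SD, one-way ANOVA.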

[2] = Antioxidant activity of the compound assessed as phosphate/Mo5 complex formation at 6.25 to 100 uM after 90 mins; format: functional
Method in brief: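 Phosphomolybdenum method: compound incubated with 0.6 M H2SO4, 28 mM sodium phosphate and 4 mM ammonium molybdate at 95 °C for 90 min. After cooling to room temperature, absorbance read at 695 nm against a blank. Result expressed as vitamin C equivalent; three independent experiments, mean ± SD.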

[3] = tested on: Radical scavenging activity; assay: Antioxidant activity of the compound assessed as DPPH radical scavenging activity at 50 uM; format: functional; method in brief: as §1
[4] = Antioxidant activity of the compound in phosphate buffer at pH 6.6 assessed as potassium ferric cyanide ion reducing activity at 6.25 to 100 uM after 20 mins; format: functional; parameters: scale not given: the % may be the effect or the level left
Method in brief: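 Ferricyanide reducing power: sample in 0.2 M phosphate buffer, pH 6.6, incubated with 1% w/v potassium ferricyanide at 50 °C for 20 min. Reducing effect expressed relative to vitamin C; three independent experiments, mean ± SD.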

[5] = Ratio of alpha-tocopherol IC50 to compound IC50 for antioxidant activity of the compound assessed as DPPH radical scavenging activity
RAW264.7 [6] = assay: Cytotoxicity against mouse RAW264.7 cells up to 100 uM after 24 hrs by MTT assay; format: cell-based; conditions: raw264.7, 24 h
Method in brief: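 RAW 264.7 cells (DMEM, 10% FBS, 2 mM glutamine, penicillin/streptomycin; 37 °C, 5% CO2) seeded at 1 × 10^4 cells/well. After 24 h, treated with a range of compound concentrations for 24 h. MTT (1 mg/mL) added for 4 h, formazan dissolved in DMSO, absorbance read at 540 nm.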

RAW264.7 [7] = assay: Antioxidant activity in mouse RAW264.7 cells assessed as inhibition of H2O2-induced intracellular ROS formation after 30 mins in dark prior to H2O2 challenge measured after 30 mins post H2O2 challenge by H2DCF-DA based flow cytometry; format: functional, cell-based
Method in brief: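 RAW 264.7 cells grown in DMEM/10% FBS at 37 °C, 5% CO2. Loaded with 20 µM H2DCF-DA in HBSS for 30 min, then compound (50 and 100 µM) in HBSS for 30 min at 37 °C in the dark. H2O2 challenge for 30 min, cells scraped and filtered, flow cytometry at 488 nm excitation. Geometric mean fluorescence reported; three independent experiments, mean ± SD.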

IC50 [1] [µM] | Structure (SMILES) | Activity [2] [%] | Activity [3] | Activity [4] | Ratio IC50 [5] | Activity (RAW264.7 [6]) | inhibition (RAW264.7 [7])
36 | Oc1ccccc1O [CATECHOL] | – | – | – | – | – | –
– | COc1cc([C@H]2N[C@@H](c3ccc(O)c(OC)c3)[C@H]3CCC[C@H]2C3=O)ccc1O | 56.8 | 80% | 116% | – | – | –
26.1 | O=C1[C@@H]2CCC[C@@H]1[C@H](c1ccc(O)c(O)c1)N[C@@H]2c1ccc(O)c(O)c1 | 62.3 | 80% | 163% | 1 | Non-toxic | Dose-dependent effect
35.1 | COc1cc(/C=C/C(=O)CC(=O)/C=C/c2ccc(O)c(OC)c2)ccc1O [CURCUMIN] | – | – | – | – | – | –
59 | Cc1c(C)c2c(c(C)c1O)CC[C@@](C)(CCC[C@H](C)CCC[C@H](C)CCCC(C)C)O2 [ALPHA-TOCOPHEROL] | – | Active | – | – | – | –
– | O=C1O[C@H]([C@@H](O)CO)C(O)=C1O | – | Active | Active | – | – | –
